Data on three molecules can be found in ChEMBL document CHEMBL1629434, “Cholesterol-based α-phenyl-N-tert-butyl nitrone derivatives as antioxidants against light-induced retinal degeneration” (Bioorg Med Chem Lett, 2010).

Each structure is given as a SMILES string. Active and inactive are the calls of the source. The calls are words filed in the database; no cut-off is given here.

Data set [1] is described as follows: Solubility of the compound at 1 mM in PBS. Conditions: buffer, 1000 µM. The data set is classed as physicochemical.
Data set [2] is filed under the species Rattus norvegicus. Put plainly: Protection against light-induced photoreceptor degradation in albino rat retina exposed to bright fluorescent light assessed as reduction in ONL thickness on superior side at 1 mM, intravitreally after 24 hrs. The format is functional, organism-based. The essentials: (§1)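 Albino rats got a 2 µL intravitreal injection 18 h before 24 h exposure to bright fluorescent light. Compounds insoluble in PBS 1× at 1 mM were given in DMSO 2%; PBS-soluble ones were given in PBS 1×. Untreated-unexposed and DMSO 2% groups served as controls.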

Data set [3] in a line: Solubility of the compound at 1 mM in 2% DMSO. The format is physicochemical. As to conditions: 1000 µM.
Data set [4] in a line: Half life in albino rat retina. The format is ADME, tissue-based.
The species entered for data set [5] is Rattus norvegicus. The data set can be described thus: Protection against light-induced photoreceptor degradation in albino rat retina exposed to 12 hrs dark and 12 hrs light assessed as reduction in ONL thickness on superior side at 9 mM, intravitreally after 24 hrs. The format is functional, organism-based. The essentials: as §1
The species named for data set [6] is Rattus norvegicus. Put plainly: Protection against light-induced photoreceptor degradation in albino rat retina exposed to 12 hrs dark and 12 hrs light assessed as reduction in ONL thickness at 1 mM, intravitreally after 24 hrs. The data set is classed as functional, organism-based. A digest of the protocol:
as §1

Data set [7] is filed under the species Rattus norvegicus. Put plainly: Protection against light-induced photoreceptor degradation in albino rat retina exposed to 12 hrs dark and 12 hrs light assessed as reduction in ONL thickness on inferior side at 9 mM, intravitreally after 24 hrs. The format is functional, organism-based. A digest of the protocol: as §1

Consider `CC(C)CCC[C@@H](C)[C@H]1CC[C@H]2[C@@H]3CC=C4C[C@@H](OCCC(=O)NCC(C)(C)/[N+]([O-])=C/c5ccc(CNC(=O)[C@@H](O)[C@H](O)[C@H](O[C@@H]6O[C@H](CO)[C@H](O)[C@H](O)[C@H]6O)[C@@H](O)CO)cc5)CC[C@]4(C)[C@H]3CC[C@]12C`, for which the solubility result was “Insoluble” in data set [1] and “soluble” in data set [3]. Also, in the data set filed under Rattus norvegicus [2], the outcome was inactive.
`CC(C)(C)/[N+]([O-])=C/c1ccccc1` gave a half-life in data set [4] of 2 h. In addition, the result in the data set listed under Rattus norvegicus [5] and in the data set filed under Rattus norvegicus [7] was Active. In the data set filed under Rattus norvegicus [6], the result was inactive.
In the case of `CC(C)CCC[C@@H](C)[C@H]1CC[C@H]2[C@@H]3CC=C4C[C@@H](OCCC(=O)NCc5ccc(/C=[N+](\[O-])C(C)(C)CNC(=O)[C@@H](O)[C@H](O)[C@H](O[C@@H]6O[C@H](CO)[C@H](O)[C@H](O)[C@H]6O)[C@@H](O)CO)cc5)CC[C@]4(C)[C@H]3CC[C@]12C`, the values for the solubility result in data set [1] and in data set [3] were “Insoluble” and “soluble”, respectively. The result in the data set listed under Rattus norvegicus [2] was Active.

The term half-life denotes how long it takes for the measured level to halve.
